Measurements: ChEMBL document CHEMBL1154674, “Synthesis and evaluation of three 18F-labeled aminophenylbenzothiazoles as amyloid imaging agents” (J Med Chem, 2009)
Values belong to the molecule of their own block, whether it stands above or below them.

Experiments:
Format in all cases: ADME, organism-based, Macaca mulatta
[1] = Drug level in normal rhesus monkey pons assessed as standard uptake value at 96.3 MBq, iv after 42.5 mins by microPET; settings: in vivo
[2] = Drug level in normal rhesus monkey thalamus assessed as standard uptake value at 96.3 MBq, iv after 75 mins by microPET; settings: in vivo, 1.25 h
[3] = Drug level in normal rhesus monkey thalamus assessed as standard uptake value at 96.3 MBq, iv after 135 mins by microPET; settings: in vivo, 2.25 h
[4] = Drug level in normal rhesus monkey cerebellum assessed as standard uptake value at 96.3 MBq, iv after 32.5 mins by microPET; settings: in vivo
How it was run: (§1)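 One normal rhesus monkey, each tracer given iv via the vena saphena (81.2, 96.3 or 109.4 MBq), with 1 day between tracer injections. Dynamic brain μPET over 180 min used frames of 5 × 60 s, 5 × 120 s, 9 × 300 s and 12 × 600 s. Images were reconstructed by filtered back projection with a RAMP filter. Regional time-activity curves were expressed as SUV.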

[5] = Drug level in normal rhesus monkey thalamus assessed as standard uptake value at 96.3 MBq, iv after 65 mins by microPET; settings: in vivo
[6] = Drug level in normal rhesus monkey thalamus assessed as standard uptake value at 96.3 MBq, iv after 2.5 mins by microPET; settings: in vivo
[7] = Drug level in normal rhesus monkey parietal cortex assessed as standard uptake value at 96.3 MBq, iv after 47.5 mins by microPET; settings: in vivo
[8] = Drug level in normal rhesus monkey parietal cortex assessed as standard uptake value at 96.3 MBq, iv after 22.5 mins by microPET; settings: in vivo, 0.375 h
[9] = Drug level in normal rhesus monkey white matter assessed as standard uptake value at 96.3 MBq, iv after 12 mins by microPET; settings: in vivo, 0.2 h
[10] = Drug level in normal rhesus monkey white matter assessed as standard uptake value at 96.3 MBq, iv after 2.5 mins by microPET; settings: in vivo
[11] = Drug level in normal rhesus monkey pons assessed as standard uptake value at 96.3 MBq, iv after 4.5 mins by microPET; settings: in vivo, 0.075 h
[12] = Drug level in normal rhesus monkey white matter assessed as standard uptake value at 109.4 MBq, iv after 47.5 mins by microPET; settings: in vivo
[13] = Drug level in normal rhesus monkey thalamus assessed as standard uptake value at 109.4 MBq, iv after 37.5 mins by microPET; settings: in vivo, 0.625 h
[14] = Drug level in normal rhesus monkey frontal cortex assessed as standard uptake value at 109.4 MBq, iv after 4.5 mins by microPET; settings: in vivo, 0.075 h; how it was run: as §1
[15] = Drug level in normal rhesus monkey frontal cortex assessed as standard uptake value at 109.4 MBq, iv after 47.5 mins by microPET; settings: in vivo; how it was run: as §1
[16] = Drug level in normal rhesus monkey frontal cortex assessed as standard uptake value at 109.4 MBq, iv after 81 mins by microPET; settings: in vivo, 1.35 h
[17] = Drug level in normal rhesus monkey parietal cortex assessed as standard uptake value at 109.4 MBq, iv after 15.5 mins by microPET; settings: in vivo
[18] = Drug level in normal rhesus monkey parietal cortex assessed as standard uptake value at 109.4 MBq, iv after 42.5 mins by microPET; settings: in vivo
[19] = Drug level in normal rhesus monkey thalamus assessed as standard uptake value at 109.4 MBq, iv after 0.875 mins by microPET; settings: in vivo, 52 s
[20] = Drug level in normal rhesus monkey white matter assessed as standard uptake value at 109.4 MBq, iv after 1.5 mins by microPET; settings: in vivo, 0.025 h
[21] = Drug level in normal rhesus monkey frontal cortex assessed as standard uptake value at 81.2 MBq, iv after 57.5 mins by microPET; settings: in vivo
[22] = Drug level in normal rhesus monkey thalamus assessed as standard uptake value at 81.2 MBq, iv after 27.5 mins by microPET; settings: in vivo
[23] = Drug level in normal rhesus monkey parietal cortex assessed as standard uptake value at 81.2 MBq, iv after 155 mins by microPET; settings: in vivo
[24] = Drug level in normal rhesus monkey pons assessed as standard uptake value at 81.2 MBq, iv after 3.5 mins by microPET; settings: in vivo
[25] = Drug level in normal rhesus monkey white matter assessed as standard uptake value at 81.2 MBq, iv after 32.5 mins by microPET; settings: in vivo
[26] = Drug level in normal rhesus monkey thalamus assessed as standard uptake value at 81.2 MBq, iv after 8 mins by microPET; settings: in vivo
[27] = Drug level in normal rhesus monkey parietal cortex assessed as standard uptake value at 81.2 MBq, iv after 32.5 mins by microPET; settings: in vivo
[28] = Drug level in normal rhesus monkey pons assessed as standard uptake value at 81.2 MBq, iv after 145 mins by microPET; settings: in vivo
[29] = Drug level in normal rhesus monkey frontal cortex assessed as standard uptake value at 81.2 MBq, iv after 17.5 mins by microPET; settings: in vivo
[30] = Drug level in normal rhesus monkey parietal cortex assessed as standard uptake value at 81.2 MBq, iv after 145 mins by microPET; settings: in vivo
[31] = Drug level in normal rhesus monkey parietal cortex assessed as standard uptake value at 81.2 MBq, iv after 12 mins by microPET; settings: in vivo, 0.2 h
[32] = Drug level in normal rhesus monkey white matter assessed as standard uptake value at 81.2 MBq, iv after 2.5 mins by microPET; settings: in vivo
[33] = Drug level in normal rhesus monkey pons assessed as standard uptake value at 81.2 MBq, iv after 165 mins by microPET; settings: in vivo, 2.75 h
[34] = Drug level in normal rhesus monkey thalamus assessed as standard uptake value at 81.2 MBq, iv after 42.5 mins by microPET; settings: in vivo
[35] = Drug level in normal rhesus monkey pons assessed as standard uptake value at 152.9 MBq, iv after 1.5 mins by microPET; settings: in vivo, 0.025 h
[36] = Drug level in normal rhesus monkey white matter assessed as standard uptake value at 152.9 MBq, iv after 6 mins by microPET; settings: in vivo, 0.1 h
[37] = Drug level in normal rhesus monkey frontal cortex assessed as standard uptake value at 152.9 MBq, iv after 4.5 mins by microPET; settings: in vivo, 0.075 h
How it was run: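 Single normal rhesus monkey; tracer given iv via the vena saphena, 1 day apart from the other tracer injections. Dynamic μPET ran 90 min (5×60 s, 5×120 s, 9×300 s, 3×600 s). Images were reconstructed by filtered back projection with a RAMP filter. Regional time-activity curves were expressed as SUV.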

[38] = Drug level in normal rhesus monkey cerebellum assessed as standard uptake value at 152.9 MBq, iv after 2.5 mins by microPET; settings: in vivo
How it was run: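 One normal rhesus monkey received each tracer via the vena saphena, with 1 day between injections. Dynamic μPET ran 180 min for 18F tracers (5×60 s, 5×120 s, 9×300 s, 12×600 s) and 90 min for the 11C tracer (5×60 s, 5×120 s, 9×300 s, 3×600 s). Filtered back-projection reconstruction (RAMP filter) was used. Time-activity curves were drawn to give regional SUV.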

SUV [1]: 1.7
SUV [2]: 2.19
SUV [3]: 1.97
SUV [4]: 1.46
SUV [5]: 2.21
SUV [6]: 1.52
SUV [7]: 1.72
SUV [8]: 2.09
SUV [9]: 1.31
SUV [10]: 0.94
SUV [11]: 1.28
Structure (SMILES): CN(C)c1ccc2nc(-c3ccc([18F])cc3)sc2c1

SUV [12]: 3.53
SUV [13]: 5.66
SUV [14]: 5.43
SUV [15]: 4.76
SUV [16]: 4.41
SUV [17]: 5.1
SUV [18]: 4.54
SUV [19]: 2.43
SUV [20]: 1.98
Structure (SMILES): Nc1ccc2nc(-c3ccc([18F])cc3)sc2c1

SUV [21]: 5.004
SUV [22]: 5.4
SUV [23]: 2.662
SUV [24]: 4.503
SUV [25]: 3.799
SUV [26]: 4.734
SUV [27]: 4.094
SUV [28]: 5.067
SUV [29]: 5.789
SUV [30]: 2.565
SUV [31]: 4.756
SUV [32]: 2.607
SUV [33]: 4.946
SUV [34]: 5.578
Structure (SMILES): CNc1ccc2nc(-c3ccc([18F])cc3)sc2c1

SUV [35]: 0.447
SUV [36]: 1.364
SUV [37]: 2.11
SUV [38]: 1.545
Structure (SMILES): [11CH3]Nc1ccc(-c2nc3ccc(O)cc3s2)cc1 [PITTSBURGH COMPOUND B]
